ERAP1 HTS inh – human ERAP1 aminopeptidase inhibitors, primary screen, biochemical, single point, plate reader. recombinant ERAP1, Leu-AMC fluorescence, 60 min. inhibition, % at 10.7 µM. 340,000 compounds, 0.15% hits. AID 652197, 2013;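 active = mean replicate inhibition of at least 30%, or all replicates individually reaching that 30% level; inactive = mean below 30% and not every replicate reaching it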;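 note: 0% = neutral control wells and 100% = L-leucinethiol positive control wells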
E-selectin induc – E-selectin induction in HUVECs, primary screen, imaging, HUVEC, immunofluorescence imaging, single point; normalized: neutral wells 0, TNF-alpha wells 100; activation, % at 7.58 µM; 260,000 compounds, 0.37% hits; AID 686992, 2013;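 active = mean E-selectin-positive cell signal at least 10% of the positive control, reached in at least 60% of replicates, without over 20% cell loss; inconclusive = no rule given, readout overlaps actives, possibly toxicity-flagged; inactive = the rest, including those meeting only one limit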
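Read-out basis: % PE-positive cells; Test system: HUVEC primary endothelial cells; Technique: immunofluorescence imaging; Dosing: single-point compound dose.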
DENV2 CPE rescue – inhibitors of DENV2 cytopathic effect, primary screen, cell-based, plate reader, single concentration | 350,000 compounds, 1.7% hits | AID 651640, 2012 | DENV2-infected cells, cytopathic effect rescue | CPE inhibition, % at 9.99 µM; in the data active = CPE inhibition above about 20%, passing the limit was not always enough; inconclusive = no clear call, values can overlap the other calls; tested in BHK-21 cells;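 note: 0% = median of neutral control wells and 100% = median of positive control wells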
F508del corr – F508del CFTR correction, initial screen, CFBE line, single point; AID 720511, 2013; CFBE cells, YFP halide quenching; stimulated with forskolin plus potentiator P3; % fluorescence drop versus neutral controls; activity (quench increase), % at 7.58 µM; 350,000 compounds, 0.36% hits;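 active = mean added fluorescence quench of at least 8% versus neutral control, with both replicates also reaching 8%; inconclusive = only one of the mean or replicate conditions met; inactive = mean below 8% and not both replicates reaching 8%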;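 note: cells transiently co-express mutant CFTR-F508del with the halide-sensitive YFP; corrector assay measuring rescue of mutant channel to the surface after 24 h compound exposure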
FGF22 binding – binders of human FGF22 protein, primary screen, FGF22 synaptogenesis inhibitor project, biophysical, thermal shift, single point | Fibroblast growth factor 22 (Homo sapiens), Q9HCT0 | recombinant FGF22 thermal shift, SYPRO orange fluorescence; percent of sucrose octasulfate shift, DMSO zero | activity (Tm shift, normalised), % at 9.99 µM | 340,000 compounds, 1.5% hits;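 active = mean Tm shift, scaled 0 neutral to 100 positive control, at about 1.3% or above, every replicate too, limit read from the data; inconclusive = no clear call, values can overlap the other calls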
An asterisk follows results filed as active; ? = inconclusive; / = no result shown. Rows were chosen to be rich in hits. Some 3.7% of all compounds tested hit in one or more screens of this group.

SMILES	ERAP1 HTS inh	E-selectin induc	DENV2 CPE rescue	F508del corr	FGF22 binding
CCCNC(=O)N1[C@H](CO)[C@H](c2ccccc2)[C@H]1CNC(C)=O	1	0	-11	1	0
Cc1ccc(S(=O)(=O)N(C)C[C@H]2Oc3ccc(N(C)C)cc3C(=O)N([C@H](C)CO)C[C@@H]2C)cc1	0	-15	17	0	0
C[C@@H]1CN([C@@H](C)CO)C(=O)Cc2cc(N(C)C)ccc2O[C@@H]1CN(C)Cc1ccc(C(=O)Nc2ccccc2N)cc1	-4	6	3	15*	-1
Cc1nc2c(OCCOc3ccccc3)cccn2c1N(C)C(=O)CCC1CCCC1	-3	0	1	1	0
C[C@H]1CN([C@@H](C)CO)S(=O)(=O)c2ccc(C3=CCCC3)cc2O[C@H]1CN(C)Cc1cncnc1	-3	0	15	2	0
CCn1c(C)cc(C(=O)COC(=O)CNC(=O)c2ccco2)c1C	-1	0	61*	-1	0
CCCN1[C@@H]2c3ccc(-c4ccccc4OC)c(=O)n3C[C@@H]2[C@@H](CO)[C@@H]1C(=O)OC	0	-2	-4	1	0
C[C@@H]1CCCCO[C@@H](CN(C)Cc2ccccc2)[C@H](C)CN([C@@H](C)CO)C(=O)c2cc(NC(=O)Nc3ccc(C(F)(F)F)cc3)ccc2O1	-13	0	-14	1	-1
CC1CCCCN1CCCNC(=O)c1ccc2nc(N3CCCCC3)sc2c1 (stereo not drawn)	-8	1	25*	5	0
C[C@H](NC(=O)C[C@@H]1CC[C@H](NC(=O)Cc2ccccn2)[C@H](CO)O1)c1ccccc1	1	0	?	-2	0
CO[C@@H]1CN(C)C(=O)c2cc(NC(=O)Nc3cccc(F)c3)ccc2OC[C@H](C)N(C)C[C@H]1C	-4	0	11	2	0
COc1ccc(CN(C)C[C@H]2OCCCC[C@@H](C)Oc3ccc(NS(=O)(=O)c4ccccc4)cc3C(=O)N([C@H](C)CO)C[C@H]2C)cc1	0	0	7	2	0
COc1ccc2c3c(n(C)c2c1)[C@H](CO)N(Cc1ccccc1F)CC31CN(C(C)=O)C1	-6	0	5	0	0
COc1cnc(-c2cccc(C(F)(F)F)c2)nc1OC	3	?	-4	-3	43*
CCC(=O)Nc1ccc2c(c1)C(=O)N(C)[C@H]1CC[C@H](CC(=O)N[C@H](C)c3ccccc3)O[C@@H]1CO2	2	0	-8	-1	0
O/N=C1\CCCc2ccccc21	3	2	10	-7	0
C[C@@H]1CN([C@H](C)CO)C(=O)c2cccc(NC(=O)C3CCOCC3)c2O[C@@H]1CN(C)Cc1ccc(C(=O)Nc2ccccc2N)cc1	-5	2	47*	1	-1
COc1ccc(-c2ccc([C@H]3[C@@H](CO)N4CCCCN(S(=O)(=O)c5cccs5)C[C@H]34)cc2)cc1	3	0	26*	1	0
CCC(=O)Nc1ccc2c(c1)C(=O)N(C)C[C@H](OC)[C@H](C)CN(C(=O)CC1CC1)[C@@H](C)CO2	-3	0	-3	2	0
CC(=O)N1[C@@H]2c3ccc(/C=C/c4ccccc4)c(=O)n3C[C@H]1[C@H](CO)[C@H]2C(=O)N(C)C	91*	2	-3	/	0
COc1ccc(S(=O)(=O)N(C)C[C@@H]2Oc3c(NC(=O)NC4CCCCC4)cccc3C(=O)N([C@H](C)CO)C[C@@H]2C)cc1	1	1	-2	-1	0
COc1ccc(N(CC(=O)Nc2cccnc2)S(C)(=O)=O)cc1	5	/	3	-1	43*
N#C[C@@H]1[C@H](c2ccc(C#Cc3ccc(F)cc3)cc2)[C@@H](CO)N1C(=O)C1CCCC1	3	0	51*	2	0
O=S(=O)(N/N=C\c1ccccc1O)c1ccc(Cl)cc1	-3	1	7	1	0
CO[C@H](CN(C)S(=O)(=O)c1ccc(C)cc1)[C@@H](C)CN(C(=O)Nc1ccccc1F)[C@H](C)CO	0	0	30*	2	0
SMILES	ERAP1 HTS inh	E-selectin induc	DENV2 CPE rescue	F508del corr	FGF22 binding
Cc1nc2c(cnn2-c2ccccc2)c(=O)n1/N=C/c1ccccc1	1	2	-5	-5	0
CCN1/C(=C/c2ccc3cc(C)cc(C)c3[n+]2CC)Sc2cc(C)ccc21	35*	/	3	65*	0
C[C@@H]1CN([C@H](C)CO)C(=O)c2cccc(NS(=O)(=O)c3cn(C)cn3)c2O[C@H]1CN(C)C	-1	-1	-3	1	0
CC1C[N+](=C2C=C(N3CCOCC3)CC(C)(C)C2)CC(C)O1 (stereo not drawn)	55*	0	-1	-1	0
C[C@H](CO)N1C[C@H](C)[C@H](CN(C)S(C)(=O)=O)Oc2c(NS(=O)(=O)c3ccc(Cl)cc3)cccc2C1=O	-1	-1	0	3	0
CCOc1ccccc1CN1CCN(Cc2ccc(C)o2)C(CCO)C1 (stereo not drawn)	-1	/	-7	1	43*
CO[C@@H]1CN(C)C(=O)c2cc(NC(=O)Nc3c(C)noc3C)ccc2OC[C@@H](C)N(C)C[C@H]1C	/	0	/	-6	/
C[C@H](CO)N1C[C@H](C)[C@H](CN(C)C(=O)Cc2ccccc2)OCCCC[C@H](C)Oc2ccc(NC(=O)Nc3cccc4ccccc34)cc2C1=O	1	1	-3	0	-1
CCn1cc(CN2CCN(Cc3cccc(OC)c3)C(CCO)C2)c(C)n1 (stereo not drawn)	-1	2	-1	2	43*
COc1ccc2c3c(n(C)c2c1)[C@H](CO)N(CC1CC1)CC31CN(C(=O)Nc2ccccc2)C1	/	0	23*	-3	0
CCC(=O)Nc1ccc2c(c1)OC[C@@H](C)N(C(=O)NC(C)C)C[C@@H](C)[C@H](OC)CN(C)C2=O	3	0	16	-1	0
Cc1ccc(S(=O)(=O)Nc2cccc3c2O[C@H](CN(C)Cc2ccc(C(=O)Nc4ccccc4N)cc2)[C@@H](C)CN([C@@H](C)CO)C3=O)cc1	2	0	4	-1	1.4*
COc1ccc(NC(=O)N(C)C[C@H]2OCCCC[C@@H](C)Oc3ccc(NS(C)(=O)=O)cc3C(=O)N([C@H](C)CO)C[C@H]2C)cc1	5	0	95*	2	0
O=C(c1ccc(-n2nc(C(F)(F)F)c3c2CCCC3)cc1)N1CCOCC1	-1	/	-9	-1	43*
c1ccc2c(c1)CCCN2c1nc(N2CCOCC2)nc(N2CCOCC2)n1	6	0	-4	-4	0
Cn1c(C2=C(O)CN(c3ccccc3)C2=N)nc2ccccc21	-3	/	-3	4	44*
CCC(=O)Nc1ccc2c(c1)OC[C@@H](C)N(Cc1ccc(-c3ccccn3)cc1)C[C@@H](C)[C@H](OC)CN(C)C2=O	3	0	-6	5	0
CN(C(=O)CS(=O)(=O)c1cn(CC(=O)N2CCCCC2)c2ccccc12)c1ccccc1	1	0	64*	2	0
Cc1cccc(C(=O)NNS(=O)(=O)c2ccccc2)c1O	3	/	-2	-1	43*
C[C@H]1CN([C@@H](C)CO)C(=O)c2cccc(NC(=O)Nc3ccc(F)cc3)c2O[C@H]1CN(C)CC1CCCCC1	5	34*	-7	2	-1

From PubChem
